From ChEMBL document CHEMBL1134335, “Structure-activity relationships of pyridoxal phosphate derivatives as potent and selective antagonists of P2X1 receptors” (J Med Chem, 2001)
Activity calls are given as the source filed them. The rule behind the calls is not given here.

How the values were obtained:
P2X purinoceptor 1 = molecular target: T1, P2X purinoceptor 1 (Rattus norvegicus, UniProt P47824); assay: Inhibition of inward ion current elicited by ATP at P2X1 receptor expressed in Xenopus oocytes; format: functional, cell-based, Oocyte
T1 sequence (P47824 whole entry): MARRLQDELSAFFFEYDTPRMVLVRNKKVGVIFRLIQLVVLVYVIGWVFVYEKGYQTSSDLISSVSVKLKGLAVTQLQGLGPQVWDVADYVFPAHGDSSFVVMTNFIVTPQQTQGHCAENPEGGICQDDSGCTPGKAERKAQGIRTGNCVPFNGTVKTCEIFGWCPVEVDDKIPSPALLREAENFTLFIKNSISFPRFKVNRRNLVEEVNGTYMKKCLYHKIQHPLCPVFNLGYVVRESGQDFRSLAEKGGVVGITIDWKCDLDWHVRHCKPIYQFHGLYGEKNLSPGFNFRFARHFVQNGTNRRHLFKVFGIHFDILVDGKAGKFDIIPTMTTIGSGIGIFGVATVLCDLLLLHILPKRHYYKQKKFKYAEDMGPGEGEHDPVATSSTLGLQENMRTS

P2Y purinoceptor 1 = P2Y purinoceptor 1 (Meleagris gallopavo, UniProt P49652); assay: Inhibition of 10 nM 2-MeS-ADP-stimulated phospholipase C in turkey erythrocyte membranes using [3H]inositol; format: functional, cell membranes
Sequence of P2Y purinoceptor 1 (P49652 whole entry): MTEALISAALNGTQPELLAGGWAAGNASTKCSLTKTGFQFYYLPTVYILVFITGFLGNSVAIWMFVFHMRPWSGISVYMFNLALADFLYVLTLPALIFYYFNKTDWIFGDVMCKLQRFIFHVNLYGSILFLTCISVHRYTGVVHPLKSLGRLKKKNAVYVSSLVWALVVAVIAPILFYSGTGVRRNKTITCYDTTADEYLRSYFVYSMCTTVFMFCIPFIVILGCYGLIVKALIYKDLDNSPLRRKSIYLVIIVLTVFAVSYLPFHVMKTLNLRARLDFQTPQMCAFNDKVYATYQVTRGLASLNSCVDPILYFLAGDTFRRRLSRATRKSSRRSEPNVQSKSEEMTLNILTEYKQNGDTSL
In short: (§1)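 Turkey erythrocytes labelled 18-24 h at 37 °C with 2-[³H]myo-inositol in inositol-free DMEM, then lysed hypotonically (5 mM sodium phosphate pH 7.4, 5 mM MgCl₂, 1 mM EGTA) to make ghosts. Ghosts were incubated 5 min at 30 °C in pH 7.0 Hepes/KCl buffer with 1 µM GTPγS and 10 nM 2-MeSADP. Total [³H]inositol phosphates were measured by anion-exchange chromatography; 3-8 independent determinations.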

P2X purinoceptor 2 = molecular target: T2, P2X purinoceptor 2 (Rattus norvegicus, UniProt P49653); assay: Inhibition of inward ion current elicited by ATP at P2X2 receptor expressed in Xenopus oocytes; format: functional, cell-based, Oocyte
T2 sequence (P49653 whole entry): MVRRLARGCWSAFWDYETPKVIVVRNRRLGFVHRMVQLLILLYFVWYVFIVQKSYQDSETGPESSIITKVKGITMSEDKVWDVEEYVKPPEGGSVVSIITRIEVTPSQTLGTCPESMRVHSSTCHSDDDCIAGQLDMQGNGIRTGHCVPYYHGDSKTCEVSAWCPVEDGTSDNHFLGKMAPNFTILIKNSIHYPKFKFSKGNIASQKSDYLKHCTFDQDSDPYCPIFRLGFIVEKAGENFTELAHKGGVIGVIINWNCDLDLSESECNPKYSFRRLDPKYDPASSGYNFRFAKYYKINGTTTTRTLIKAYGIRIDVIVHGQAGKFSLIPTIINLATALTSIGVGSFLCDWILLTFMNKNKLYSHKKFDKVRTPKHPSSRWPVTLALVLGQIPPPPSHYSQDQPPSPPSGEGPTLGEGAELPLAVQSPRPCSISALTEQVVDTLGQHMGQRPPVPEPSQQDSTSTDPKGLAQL

P2X purinoceptor 3 = molecular target: T3, P2X purinoceptor 3 (Rattus norvegicus, UniProt P49654); assay: Inhibition of inward ion current elicited by ATP was determined at recombinant P2X3 receptor expressed in Xenopus oocytes; format: functional, cell-based, Oocyte
T3 sequence (P49654 whole entry): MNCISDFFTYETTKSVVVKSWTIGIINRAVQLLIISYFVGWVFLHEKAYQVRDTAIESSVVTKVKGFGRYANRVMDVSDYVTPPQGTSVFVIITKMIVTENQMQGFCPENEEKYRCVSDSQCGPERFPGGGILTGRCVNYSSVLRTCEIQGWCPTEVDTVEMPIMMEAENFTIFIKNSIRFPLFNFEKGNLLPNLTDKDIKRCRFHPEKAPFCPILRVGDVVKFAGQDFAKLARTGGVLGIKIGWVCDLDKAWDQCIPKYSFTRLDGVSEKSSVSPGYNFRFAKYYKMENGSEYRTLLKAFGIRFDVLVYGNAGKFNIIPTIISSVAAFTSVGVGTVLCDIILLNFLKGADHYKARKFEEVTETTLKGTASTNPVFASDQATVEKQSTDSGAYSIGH

[1] = molecular target: T4, P2X purinoceptor 7 (Homo sapiens) (UniProt Q99572); assay: Percent inhibition of ATP-induced K+ efflux (ethidium influx) in suspended HEK293 cells expressing human P2X7 receptor; format: functional, cell-based; conditions: concentration not given here
T4 sequence (whole entry): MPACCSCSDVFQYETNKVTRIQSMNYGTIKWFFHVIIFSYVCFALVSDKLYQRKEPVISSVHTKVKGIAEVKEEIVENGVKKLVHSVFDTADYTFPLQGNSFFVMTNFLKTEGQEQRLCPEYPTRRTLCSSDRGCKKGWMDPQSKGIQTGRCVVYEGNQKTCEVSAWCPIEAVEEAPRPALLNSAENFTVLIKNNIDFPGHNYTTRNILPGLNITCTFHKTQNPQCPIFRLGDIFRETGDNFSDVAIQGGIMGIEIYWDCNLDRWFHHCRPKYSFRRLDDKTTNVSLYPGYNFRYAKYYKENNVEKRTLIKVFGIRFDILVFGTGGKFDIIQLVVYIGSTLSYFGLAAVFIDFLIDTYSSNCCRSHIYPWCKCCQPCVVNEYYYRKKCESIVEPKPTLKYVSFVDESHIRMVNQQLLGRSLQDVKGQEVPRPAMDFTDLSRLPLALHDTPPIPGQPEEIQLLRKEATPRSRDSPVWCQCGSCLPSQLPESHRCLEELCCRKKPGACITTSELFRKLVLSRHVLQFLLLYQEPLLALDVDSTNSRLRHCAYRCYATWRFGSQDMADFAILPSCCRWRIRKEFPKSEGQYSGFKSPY
In short: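 Trypsinised HEK293 cells stably expressing human P2X7 were suspended in divalent cation-free saline in a stirred cuvette at 37 °C with 20 µM ethidium bromide. Cells were treated with 30 µM compound, then 300 µM ATP.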

[2] = molecular target: T4, P2X purinoceptor 7 (Homo sapiens); assay: Percentage inhibition of ATP-induced K+ efflux (cation free) in adherent HEK293 cells expressing human P2X7 receptor; format: functional, cell-based; conditions: concentration not given here
In short: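 Adherent HEK293 cells stably expressing human P2X7, in divalent cation-free saline (no added MgCl₂ or CaCl₂; pH 7.5). Pretreated with 30 µM compound, then 3 mM ATP for 10 min at 37 °C. Residual cell K⁺ was extracted in 10% HNO₃ for 2 h and measured by atomic absorbance against untreated cells. n=3, each in duplicate.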

[3] = molecular target: T4, P2X purinoceptor 7 (Homo sapiens); assay: Percent inhibition of ATP-induced K+ efflux (with cations) in adherent HEK293 cells expressing human P2X7 receptor; format: functional, cell-based; conditions: concentration not given here
In short: (§2)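 Adherent HEK293 cells stably expressing human P2X7, grown to 90% confluence, in saline with 1 mM MgCl₂ and 1.5 mM CaCl₂ (pH 7.5). Pretreated with 30 µM compound, then 3 mM ATP for 10 min at 37 °C. Cell K⁺ was extracted in 10% HNO₃ for 2 h and read by atomic absorbance relative to untreated cells. n=3, each in duplicate.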

[4] = molecular target: T5, P2X purinoceptor 1 (Rattus norvegicus) (UniProt P47824); assay: Inhibition of inward ion current elicited by ATP at P2X1 receptor expressed in Xenopus oocytes at 10 uM; format: functional, cell-based; conditions: Oocyte
T5 sequence (whole entry): T1 sequence (P47824 whole entry)

[5] = molecular target: T6, P2X purinoceptor 3 (Rattus norvegicus) (UniProt P49654); assay: Inhibition of inward ion current elicited by ATP at recombinant P2X3 receptor expressed in Xenopus oocytes at 10 uM; format: functional, cell-based; conditions: Oocyte
T6 sequence (whole entry): T3 sequence (P49654 whole entry)

[6] = molecular target: P2Y purinoceptor 1 (Meleagris gallopavo) (UniProt P49652); assay: Inhibition of 10 nM 2-MeS-ADP-stimulated phospholipase C in turkey erythrocyte membranes using [3H]inositol; IA means inactive; format: functional, cell membranes; in short: as §1
Sequence of P2Y purinoceptor 1 (Meleagris gallopavo) (P49652 whole entry): as the sequence (P49652 whole entry) above

[7] = molecular target: T7, P2X purinoceptor 2 (Rattus norvegicus) (UniProt P49653); assay: Inhibition of inward ion current elicited by ATP at P2X2 receptor expressed in Xenopus oocytes; IA means inactive; format: functional, cell-based; conditions: Oocyte
T7 sequence (whole entry): T2 sequence (P49653 whole entry)

[8] = molecular target: T6, P2X purinoceptor 3 (Rattus norvegicus); assay: Inhibition of inward ion current elicited by ATP at P2X3 receptor expressed in Xenopus oocytes; IA means inactive; format: functional, cell-based; conditions: Oocyte
[9] = molecular target: T4, P2X purinoceptor 7 (Homo sapiens); assay: Inhibition of ATP-induced K+ efflux (with cations) in adherent HEK293 cells expressing human P2X7 receptor; format: functional, cell-based; conditions: concentration not given here; in short: as §2

Row | Structure (SMILES) | IC50 (P2X purinoceptor 1) [nM] | IC50 (P2Y purinoceptor 1) [nM] | IC50 (P2X purinoceptor 2) [nM] | IC50 (P2X purinoceptor 3) [nM] | inhibition [1] [%] | inhibition [2] [%] | inhibition [3] [%] | also measured
1 | Cc1nc(/N=N/c2ccc(C(=O)O)cc2)c(COP(=O)(O)O)c(C=O)c1O | 9.4 | 100000 | 11900 | 140 |  |  |  | 
2 | Cc1nc(/N=N/c2cc(C(=O)O)ccc2C(=O)O)c(CP(=O)(O)O)c(C=O)c1O | 37 |  | 486 | 330 |  |  |  | 
3 | Cc1nc(/N=N/c2cc(S(=O)(=O)O)ccc2Cl)c(COP(=O)(O)O)c(COP(=O)(O)O)c1O |  | 100000 |  |  | 12 | -5 | -1 | inhibition [4]: 78%; inhibition [5]: 30%
4 | Cc1nc(/N=N/c2cc(S(=O)(=O)O)ccc2S(=O)(=O)O)c2c(c1O)COP(=O)(O)OC2 |  |  |  |  | 17 | -5 | -1 | Inhibition activity [6]: inactive; IA [7]: inactive
5 | Cc1nc(/N=N/c2ccc(C(=O)O)cc2)c(CCP(=O)(O)O)c(C=O)c1O | 20 | 100000 | 2400 | 145 |  |  |  | 
6 | Cc1ncc2c(c1O)COP(=O)(O)OC2 |  |  |  |  |  |  |  | Inhibition activity [6]: inactive; IA [7]: inactive; IA [8]: inactive
7 | Cc1nc(/N=N/c2cc(S(=O)(=O)O)ccc2Cl)c(CP(=O)(O)O)c(C=O)c1O |  |  |  |  | 40 | -8 | -5 | 
8 | Cc1nc(/N=N/c2cc(S(=O)(=O)O)ccc2S(=O)(=O)O)c(COP(=O)(O)O)c(C=O)c1O [ISOPPADS] | 43 | 21400 | 398 |  | 100 | 67 |  | inhibition [9]: 81%
9 | Cc1nc(/N=N/c2cc(CP(=O)(O)O)cc(CP(=O)(O)O)c2)c(CP(=O)(O)O)c(C=O)c1O | 11 | 14500 | 280 | 25 | 84 | -5 | 0 | 
10 | Cc1nc(/N=N/c2ccc(C(=O)O)cc2)c2c(c1O)COP(=O)(O)OC2 |  |  |  |  |  |  |  | inhibition [4]: 39%
11 | Cc1nc(/N=N/c2cc(S(=O)(=O)O)ccc2S(=O)(=O)O)c(COP(=O)(O)O)c(COP(=O)(O)O)c1O |  | 100000 |  |  | 15 | -7 | -1 | inhibition [4]: 27%
